# From PubChem BioAssay
# Active and inactive are the calls of the source.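 Rule for the calls, unless noted: active = viability at or below 30% in both replicate assays; inconclusive = viability at or below 30% in just one of the two assays; inactive = the rest.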
# Assays:
# [1] = biological target: Pantothenate synthetase (Mycobacterium tuberculosis (strain ATCC 25618 / H37Rv)) (UniProt P9WIL5); experiment: Recombinant Mtb pantothenate synthetase (PanC) inhibitors, coupled enzyme, confirmatory (AID 375; call rule not given here;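 note: 0% = full reaction with vehicle and 100% = no enzyme background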); conditions: coupled enzyme assay; at 10 µM, stronger effect = higher value
# Chain of Pantothenate synthetase (Mycobacterium tuberculosis (strain ATCC 25618 / H37Rv)) (P9WIL5 whole entry, looked up): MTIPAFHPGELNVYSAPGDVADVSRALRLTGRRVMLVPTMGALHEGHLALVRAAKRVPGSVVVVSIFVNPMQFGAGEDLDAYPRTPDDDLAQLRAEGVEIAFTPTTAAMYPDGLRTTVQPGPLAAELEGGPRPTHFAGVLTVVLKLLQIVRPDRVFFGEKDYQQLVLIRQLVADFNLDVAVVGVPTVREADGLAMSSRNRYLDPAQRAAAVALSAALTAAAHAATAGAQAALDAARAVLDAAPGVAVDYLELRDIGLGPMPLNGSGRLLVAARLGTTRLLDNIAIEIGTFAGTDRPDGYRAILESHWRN
# [2] = SK-BR-3 cell growth inhibitors, pilot screen, 24 h, human (AID 572;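 active = viability at or below 10% of carrier control in both of two separate runs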;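 note: compound exposure lasted between 18 and 24 h rather than exactly 24 h; 100% = carrier-treated control wells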); conditions: SK-BR-3 viability, CellTiter-Glo luminescence, at 10 µM, stronger effect = lower value
# [3] = HUVEC growth inhibition – cell-based, human, primary screen (AID 575); conditions: HUVEC proliferation, CellTiter-Glo luminescence, 72 h; at 10 µM; stronger effect = lower value;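 note: 100% = median of untreated cell wells with 0.1% DMSO on each plate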
# How it was run: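 Material: primary human umbilical vein endothelial cells / Schedule: 72 h exposure, 37 °C, 5% CO2, 30 min RT equilibration / Signal: ATP-based CellTiter-Glo luminescent read / Read-out basis: percent of median DMSO-control luminescence / Control set: 32 DMSO-only cell-control wells (high), 32 MePR drug-control wells (low) per plate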
# [4] = growth inhibitors of H69AR lung tumor, primary screen, human, duplicate replicates (AID 580;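 active = viability at or under a set limit in both replicates, limit being median viability minus 3 SD, cut at about 48% in these data, passing the limit was not always enough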;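 note: 100% = mean luminescence of untreated wells and 0% = no signal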); conditions: H69AR lung tumor cells viability, ATP luminescence, 72 h; at 10 µM; stronger effect = lower value
# [5] = reversal of MRP1-mediated doxorubicin resistance, pilot screen, H69AR cells, doxorubicin co-treatment (AID 601;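 active = viability loss from added drug above about 55%, and viability with drug at most 40%, in both replicates, limit read from the data, passing the limit was not always enough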); conditions: CellTiter-Glo, 72 h, at 10 µM; for differential viability (reversal): stronger effect = higher value
# [6] = 384-well plate pilot, post-Golgi transport modulator project, inhibition of yeast transport mutant growth (AID 636; in the data active = inhibition above about 31%); conditions: absorbance 615 nm, about 18 h, stronger effect = higher value
# [7] = growth suppression of yeast trafficking mutant, preliminary HTS, modulators of trafficking downstream of Golgi apparatus project, 1536-format plate, OD 615 nm (AID 637; in the data active = inhibition above about 30%); conditions: yeast transport mutant growth, absorbance 615 nm, 18 h; stronger effect = higher value
# [8] = H69AR cells + 2 uM doxorubicin, measured here: viability with 2 uM doxorubicin, stronger effect = lower value
# [9] = H69AR cells, compound alone cytotoxicity
SMILES,inhibition [1],viability [2],viability [3],viability [4],differential viability (reversal) ([5]; H69AR cells + 2 uM doxorubicin),"viability [5, 8] [%]","viability [5, 9] [%]",inhibition [6],inhibition [7]
Cc1ccc2nc(N3CCN(C)CC3)[nH]c2c1,0% (inactive),111% (inactive),90.4% (inactive),93.6% (inactive),2.07% (inactive),91.5,93.6,1.64% (inactive),-1.13% (inactive)
COc1ccc(CC[n+]2cc(/N=C(\C)[O-])on2)cc1OC,0% (inactive),146% (inactive),93.9% (inactive),92.1% (inactive),-3.11% (inactive),95.2,92.1,0.52% (inactive),4.26% (inactive)
CCOC(=O)C1SC2(C(F)F)CC1(O)c1c(c(OC)c3occc3c1OC)O2 (stereo not given),0% (inactive),91% (inactive),93.3% (inactive),104% (inactive),22.9% (inactive),80.9,104,-4.73% (inactive),0.73% (inactive)
O=C(O)CCCc1ccc(N(CCCl)CCCl)cc1,0% (inactive),78% (inactive),68.1% (inactive),81.8% (inactive),-17.3% (inactive),99.1,81.8,-1.17% (inactive),0.67% (inactive)
C[N+]1(C)[C@@H]2CC(OC(=O)[C@H](CO)c3ccccc3)C[C@H]1[C@@H]1O[C@@H]12 (stereo not given in full),0% (inactive),97% (inactive),101% (inactive),106% (inactive),8.56% (inactive),97.7,106,-2.21% (inactive),8.67% (inactive)
O=C(O)Cn1cc(C(=O)c2ccccc2)c2ccccc21,0% (inactive),89% (inactive),104% (inactive),94.7% (inactive),-1.34% (inactive),96,94.7,-7.07% (inactive),-0.36% (inactive)
CCOCC(=O)NC1CCSC1=O (stereo not given),0% (inactive),74% (inactive),99.4% (inactive),93.8% (inactive),0.265% (inactive),93.6,93.8,-9.45% (inactive),5.16% (inactive)
CC[C@@H](CO)NC(=O)[C@@H]1C=C2c3cccc4c3c(cn4C)C[C@H]2N(C)C1,7% (inactive),147% (inactive),96.8% (inactive),95.4% (inactive),-1.17% (inactive),96.6,95.4,1.17% (inactive),-2% (inactive)
C=C1CC[C@@]2(O)[C@H]3Cc4ccc(O)c5c4[C@@]2(CCN3CC2CC2)[C@H]1O5,0% (inactive),101% (inactive),95.2% (inactive),110% (inactive),14.7% (inactive),95.5,110,-1.43% (inactive),6.83% (inactive)
CN(C)[C@@H]1C(=O)C(C(N)=O)=C(O)[C@@]2(O)C(=O)C3=C(O)c4c(O)cccc4[C@@](C)(O)[C@H]3[C@H](O)[C@@H]12,3% (inactive),115% (inactive),101% (inactive),103% (inactive),2.03% (inactive),101,103,0.52% (inactive),1.17% (inactive)
Cc1ccnc(-n2c(-c3ccco3)nc3ccccc3c2=O)c1,0% (inactive),105% (inactive),107% (inactive),99.8% (inactive),10.2% (inactive),89.6,99.8,-2.47% (inactive),1.15% (inactive)
CCN1c2nc3ccccn3c(=O)c2CC2(C(=O)N(C)C(=O)N(C)C2=O)C1C (stereo not given),0% (inactive),119% (inactive),104% (inactive),96% (inactive),5.97% (inactive),90,96,-9.18% (inactive),2.9% (inactive)
CC(=O)[C@@]1(O)CC[C@H]2[C@@H]3CC=C4C[C@@H](O)CC[C@]4(C)[C@H]3CC[C@@]21C,0% (inactive),89% (inactive),84.6% (inactive),89.8% (inactive),5.5% (inactive),84.3,89.8,-0.26% (inactive),4.33% (inactive)
CC[N+]1(C)CCCC(OC(=O)C(O)(c2ccccc2)c2ccccc2)C1 (stereo not given),0% (inactive),81% (inactive),76.8% (inactive),101% (inactive),11.1% (inactive),89.6,101,-5.71% (inactive),-3.67% (inactive)
[N-]=[N+]=CC(=O)OC[C@H](N)C(=O)O,0% (inactive),99% (inactive),96.5% (inactive),88.5% (inactive),-17.2% (inactive),106,88.5,1.56% (inactive),1.83% (inactive)
